DDE Tn6 FP inh = DD(E)-Tn6 binding inhibition, primary FP screen. inhibition, % at 8.3 µM. hit rate 0.21% among 370,000. AID 720509. Fibrin DD(E) TRITC-Tn6 fluorescence polarization displacement. P02675;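 active means inhibition above a per-campaign cutoff: mean of compounds within control limits plus 3 SD, cut at about 15% in these data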;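 further: 0% = median of all compound wells on the plate and 100% = blocking peptide control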
Tn7 DDE FP = disrupts Tn7 cyclic peptide binding to fibrin D-Dimer-E complex; P02675; FP displacement of FITC-Tn7 peptide from fibrin DD(E); 0% = median of compound wells per plate; inhibition, % at 8.3 µM; hit rate 0.13% among 370,000; AID 720508;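 active means inhibition above the mean of compounds falling within the control limits plus 3 SD of them, cut at about 14% in these data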;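 further: 0% = plate median of compound wells and 100% = 10 µM Aha-Tn7 peptide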
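Measure: % inhibition scaled between sample-field median and high-control FP; Test system: human fibrin DD(E); Quantity: 2 µM final DD(E) protein; Doses: one dose, 8.3 µM nominal; Schedule: compound with protein 10 min, then 3 h after probe, room temperature; Detection: fluorescence polarization; Medium: Tris buffer with calcium and detergent, pH 7.8.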
ABHD4 inh = inhibitors of mouse ABHD4 | inhibition, % at 8.92 µM | hit rate 0.54% among 370,000 | purified mABHD4, FP-Rh probe fluorescence polarization;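 active means inhibition exceeding the mean over every tested compound plus 3 SD, cut at about 30% in these data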;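 further: 0% = plate median of compound wells and 100% = S159A mutant with DMSO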
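Material: mouse ABHD4 enzyme, wild type; Benchmarks: S159A mutant high control, sample median low control; Buffer or medium: HEPES pH 7.0, NaCl, Pluronic buffer; Signal: fluorescence polarization; Read-out: percent inhibition of probe binding, normalized to plate controls; Timing: pre-incubation 45 min, probe exposure 60 min, at 25 °C; Dosing: 8.92 µM, single dose.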
TCR-CD3 inh = blocks the human TCR-CD3 interaction; TAMRA-labeled TCR probe fluorescence, biochemical; hit rate 0.37% among 360,000; inhibition, % at 9.4 µM; AID 651800; in the data active means inhibition above about 19%;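 further: recombinant mutant TCR 2C K166C tagged with TAMRA read by polarization; 0% = receptor in buffer alone and 100% = receptor with positive control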
HTRA1 inhibitor = inhibitors of human serine peptidase HTRA1; inhibition, % at 5.96 µM; recombinant HTRA1, FP-rhodamine activity-based probe, fluorescence polarization; AID 504803; hit rate 0.5% among 340,000; in the data active means inhibition above about 36%;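 further: 0% = enzyme with DMSO and 100% = wells lacking enzyme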
Target sequence (Q92743 whole entry, looked up): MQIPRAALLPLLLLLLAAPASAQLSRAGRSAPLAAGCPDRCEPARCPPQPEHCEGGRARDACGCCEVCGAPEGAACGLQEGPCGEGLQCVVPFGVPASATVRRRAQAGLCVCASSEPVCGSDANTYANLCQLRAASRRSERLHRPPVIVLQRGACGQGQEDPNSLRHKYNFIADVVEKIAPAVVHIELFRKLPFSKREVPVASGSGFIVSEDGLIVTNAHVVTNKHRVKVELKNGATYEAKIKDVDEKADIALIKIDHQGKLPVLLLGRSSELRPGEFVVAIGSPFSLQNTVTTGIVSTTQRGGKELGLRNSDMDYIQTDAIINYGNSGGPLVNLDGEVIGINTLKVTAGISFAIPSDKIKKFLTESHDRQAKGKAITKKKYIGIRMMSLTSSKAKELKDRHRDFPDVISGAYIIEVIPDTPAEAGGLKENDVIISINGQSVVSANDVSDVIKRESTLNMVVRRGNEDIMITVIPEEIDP
HTRA1 inh conf = HTRA1 (human) inhibition, confirmation; inhibition, % at 5.96 µM; recombinant HTRA1, FP-rhodamine activity-based probe, fluorescence polarization; shares compounds with HTRA1 inhibitor; hit rate 66% among 1,600;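 active means mean inhibition over three repeats above a set limit taken from the earlier primary screen, cut at about 37% in these data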;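 further: 0% = HTRA1 with DMSO and 100% = wells lacking HTRA1; inhibitors block probe binding so polarization drops and inhibition rises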
Starred values were filed as active, the others as inactive; . = no result given. Rows were chosen to be rich in hits. Some 1.3% of all compounds tested hit in one or more screens of this group.

SMILES	DDE Tn6 FP inh	Tn7 DDE FP	ABHD4 inh	TCR-CD3 inh	HTRA1 inhibitor	HTRA1 inh conf
CN(C)c1ccc(N/C=C/C(=O)C(C)(C)C)cc1	5.1	-6.5	25.7	13.5	58.5*	4.0
COc1c(NC=O)c2c(c([N+](=O)[O-])c1OC)C(=O)OC2	1.7	6.3	-9.2	-5.0	6.0	.
O=C(/C=C/c1ccco1)Oc1cc(Br)cc(/C=N/NC(=O)c2ccccc2O)c1	-2.5	-9.4	15.4	11.7	84.3*	142.6*
CC(=O)c1c(C)[nH]c(C(=O)OCC(=O)NNC(=O)c2ccc([N+](=O)[O-])cc2)c1C	-0.2	-1.2	-1.8	1.1	-0.4	.
Clc1ccccc1N1CCN(C2=Nc3ccccc3Sc3ccccc32)CC1	4.8	5.5	-0.6	.	.	.
Clc1cc2cccnc2c2ccccc12	8.0	0.3	7.3	-8.0	-1.7	.
O=C1CCNc2cc3ccccc3cc21	.	.	.	.	40.8*	14.0
O=C(NCc1ccco1)c1ccc(Oc2ccccc2)cc1	0.2	7.8	-2.4	3.5	-10.3	.
Oc1ccc(-c2nc3ccc4ccccc4c3c3c2CCC3)cc1O	-8.7	-4.3	15.0	-2.9	41.3*	56.0*
O=C(NCCc1ccc(O)c(O)c1)C1COc2ccccc2O1 (stereo unspecified)	-7.8	-0.3	27.6	5.0	40.0*	60.7*
COCCn1c(SC(C(=O)Nc2cc(C)ccc2OC)c2ccccc2)nnc1-c1ccc(Cl)cc1 (stereo unspecified)	-7.0	2.7	-0.5	0.0	-1.4	.
O=C(N/N=C/c1ccc(O)c(O)c1)c1cc(-c2ccccc2)nc2ccccc12	-8.4	-9.9	21.7	11.0	62.6*	75.7*
Cc1cc(C)c2nc(NNC(=O)c3ccc(S(=O)(=O)N4CCc5ccccc5C4)cc3)sc2c1	-6.2	4.9	6.0	3.2	51.8*	47.9*
Cc1ccc(N=Nc2ccc(O)c3ncccc23)cc1C	0.4	1.6	5.6	-1.5	38.8*	82.2*
CC1(OC(=O)C2CCCC2)C(=O)C=C2C=C(c3ccsc3)N(CCc3c[nH]c4ccccc34)C=C2C1=O (stereo unspecified)	.	.	.	.	36.2*	16.9
Cc1cc(OCCN2CCOCC2)ccc1C(C)C	-3.0	3.4	10.4	-3.2	1.2	.
CC1Cc2ccccc2N1CC(=O)N(C)c1c(N)n(Cc2ccccc2)c(=O)[nH]c1=O (stereo unspecified)	1.5	-1.3	7.8	-2.1	43.4*	2.0
Nc1cc(N)c(OCC(F)(F)F)cc1OCC(F)(F)F	.	.	.	.	47.9*	34.2
COC(=O)C1=C(O)/C(=C\c2ccc(CNC(=O)C(=O)Nc3ccc(C)cc3)o2)N=C1C	2.2	-3.8	16.0	-1.5	45.1*	-4.5
Cc1cc2nc(CCN(C(=S)NCC3CCCO3)C3CCCC3)[nH]c2cc1C (stereo unspecified)	7.3	4.0	9.7	-3.4	-6.4	.
COc1ccccc1NS(=O)(=O)c1cccc(NC(=O)NCCCl)c1	-9.6	-5.3	6.9	-5.0	3.5	.
CN1CCN(C(c2ccc(Br)cc2)c2cc(Cl)c3cccnc3c2O)CC1 (stereo unspecified)	-13.5	-7.3	-5.1	-15.7	51.7*	70.2*
CN(C)c1nc(N)nc(CSc2nc3c(c(=O)n(C)c(=O)n3C)n2Cc2ccccc2F)n1	2.4	-2.3	-1.5	3.0	6.5	.
CCn1c(SCC(=O)Nc2cc(C)on2)nnc1-c1c[nH]c2ccccc12	-3.6	-0.1	-2.3	0.4	-2.8	.
CC(=O)NC(C)c1cc(Cl)c2cccnc2c1O (stereo unspecified)	1.9	7.0	3.7	-0.8	41.0*	51.5*
SMILES	DDE Tn6 FP inh	Tn7 DDE FP	ABHD4 inh	TCR-CD3 inh	HTRA1 inhibitor	HTRA1 inh conf
Cc1ccc2scc(CN3CCCC3)c2c1	1.1	0.9	1.3	2.9	4.5	.
CC1Sc2ccc(Cl)cc2-c2nc(N)ncc21 (stereo unspecified)	2.8	-0.7	-11.6	5.4	-6.4	.
OC1(c2cccc(C(F)(F)F)c2)CCN(Cc2nc(-c3cnccn3)no2)CC1	-0.6	7.9	-5.6	4.7	1.9	.
CCc1noc(C)c1C(=O)Oc1ccc(N(C)S(=O)(=O)c2ccccc2)cc1	4.6	0.3	-12.6	-13.5	36.4*	29.8
O=C(N/N=C/c1c[nH]c2ccccc12)c1ccc(O)c(O)c1	-2.8	-0.8	27.1	6.4	53.0*	82.4*
Cc1ccc2nc(-c3ccccn3)[nH]c2c1	-1.5	-5.9	6.7	-5.6	41.7*	32.8
Nn1c(SCC(=O)N2CCOCC2)nnc1-c1cc(-c2ccc(Cl)cc2)n[nH]1	2.3	-3.8	4.5	.	.	.
O=C(CN1C(=O)c2ccccc2S1(=O)=O)NCCSCc1ccco1	-2.2	6.1	4.2	6.9	0.1	.
O=C(c1cccc(C(=O)N2CCN(c3ncccn3)CC2)c1)N1CCN(c2ncccn2)CC1	-8.4	-0.5	-1.8	-2.6	3.9	.
CCOC(=O)N1CCN(S(=O)(=O)c2ccc(C(=O)Nc3sc4c(c3C(=O)OC)CCN(C)C4)cc2)CC1	-4.7	-8.6	1.8	-3.2	52.7*	49.0*
CCOc1ccc(/C=C/C(=O)c2cc(Br)ccc(=O)c2O)cc1	-5.6	-0.5	22.6	9.8	51.0*	44.0*
CC(C)C1Cc2c(C#N)c(N)n(C)c(=S)c2CO1 (stereo unspecified)	1.2	3.9	-4.0	1.2	0.7	.
O=C(N/N=C/c1sc(N2CCOCC2)nc1-c1ccccc1)c1cccc(S(=O)(=O)N2CCOCC2)c1	-7.2	1.8	-5.8	-3.0	44.9*	119.0*
CC(=O)OC(C)C1C2=C(C(=O)CC1(C)O)C(=O)c1c(ccc(-c3ccc4c(c3O)C(=O)C3=C(C4=O)C(C(C)OC(C)=O)C(C)(O)CC3=O)c1O)C2=O (stereo unspecified)	-2.2	3.7	47.3*	0.0	47.8*	86.7*
CCOC(=O)C(C)/C(C)=N/NC(=O)c1cc2ccccc2cc1O (stereo unspecified)	0.2	1.1	17.8	0.9	42.7*	28.4
Cc1cc(N(CCO)CCO)ccc1C(c1ccc(N(CCO)CCO)cc1C)c1ccccc1Cl	-1.7	0.8	16.4	5.8	41.2*	29.9
CCOc1cccc(C(=O)Nc2ccc(N(CC)CC)cc2)c1	-3.8	8.1	-1.0	0.4	4.1	.
CCCN(CC(=O)Nc1ccccc1C)C(=O)C1CC(=O)N(c2ccccc2C(C)CC)C1 (stereo unspecified)	3.5	1.6	-4.2	-5.3	5.4	.
C#CCNC(=O)C[C@@H]1C[C@@]2(C(=O)OCC)CCCC=C2N(CCCCCCCC)C1=O	2.0	2.9	-5.4	4.4	.	.
CCCCCCCC(=O)OCC(O)CO (stereo unspecified)	5.0	9.0	5.9	8.7	1.6	.
COc1ccc2nc3ccccc3nc2c1N	-3.4	-0.4	24.2	5.0	48.5*	16.6

Screening results (PubChem BioAssay)
